Measurements taken from ChEMBL document CHEMBL4765418, “Discovery of novel quinazolinone derivatives as potential anti-HBV and anti-HCC agents” (Eur J Med Chem, 2020).

What was measured:
HepG2 = assay: Antiproliferative activity against human HepG2 cells assessed as inhibition of cell proliferation after 72 hrs by MTT assay; type: functional, cell-based; details: HepG2, 72 h
Method in brief: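 Cells seeded in 96-well plates and grown 24 h to reach exponential growth, then exposed to test compounds in culture medium for 72 h. Viability read by MTT absorbance at 490 nm relative to untreated cells. IC50 is the concentration giving 50% inhibition of proliferation.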

[1] = Cytotoxicity against human HepG2 2.2.15 cells assessed as reduction in cell viability measured after 72 hrs by MTT assay; type: cell-based
Method in brief: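 HepG2 2.2.15 cells (HBV-producing; grown in DMEM with 10% FBS, penicillin/streptomycin and 0.38 mg/mL G418) seeded in 96-well plates and grown 24 h, then treated 72 h with compounds. Viability read by MTT absorbance at 490 nm relative to untreated cells. CC50 is the dose causing 50% cell death.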

Hepatitis B virus [2] = assay: Antiviral activity against HBV infected in human HepG2.2.15 cells assessed as inhibition of DNA replication at 0.8 uM supplemented with fresh medium containing compound every 2 days for 6 days by RT-PCR analysis relative to control; type: functional; details: HepG2 2.2.15, 144 h, time 6 day
Method in brief: (§1)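 HepG2 2.2.15 cells (2×10^5/well, 24-well) left 24 h to recover from trypsinization, then given fresh medium with compound (single-point screen at 0.8 μM), renewed every 2 days for 6 days. Intracellular HBV DNA extracted and quantified by real-time PCR. IC50 is the dose giving 50% inhibition of DNA replication, taken from dose–response.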

Hepatitis B virus [3] = assay: (§2) Antiviral activity against HBV infected in human HepG2.2.15 cells assessed as inhibition of DNA replication at 10 uM supplemented with fresh medium containing compound every 2 days for 6 days by RT-PCR analysis relative to control; type: functional; details: HepG2 2.2.15, 144 h, time 6 day
Hepatitis B virus [4] = assay: as §2, with “against lamivudine and entecavir-resistant” for “against”, “HBV harboring rtL180 M/rtM204V/rtT184L mutant” for “HBV”; type: functional; details: HepG2 2.2.15, 144 h, time 6 day
[5] = Selectivity index, ratio of CC50 for human HepG2 2.2.15 cells to IC50 for antiviral activity against HBV infected in human HepG2.2.15 cells assessed as inhibition of DNA replication; type: toxicity, cell-based; details: read-out: Ratio CC50/IC50
Hepatitis B virus [6] = assay: Antiviral activity against HBV infected in human HepG2.2.15 cells assessed as inhibition of DNA replication supplemented with fresh medium containing compound every 2 days for 6 days by RT-PCR analysis; type: functional, organism-based; details: HepG2 2.2.15; method in brief: as §1
Hepatitis B virus [7] = assay: (§3) Antiviral activity against HBV infected in human HepG2.2.15 cells assessed as inhibition of DNA replication at 100 uM supplemented with fresh medium containing compound every 2 days for 6 days by RT-PCR analysis relative to control; type: functional; details: HepG2 2.2.15, 144 h, time 6 day
Hepatitis B virus [8] = assay: as §3, with “against lamivudine and entecavir-resistant” for “against”, “HBV harboring rtL180 M/rtM204V/rtT184L mutant” for “HBV”; type: functional; details: HepG2 2.2.15, 144 h, time 6 day
Hepatitis B virus [9] = assay: Antiviral activity against HBV infected in human HepG2.2.15 cells assessed as inhibition of HBsAg production supplemented with fresh medium containing compound every 3 days for 6 days by EIA relative to control; type: functional, HepG2 2.2.15; details: time 6 day

| SMILES | IC50 (HepG2) [µM] | IC50 (Hepatitis B virus [6]) [µM] | CC50 at 72 h [1] [µM] | inhibition at 0.8 µM (Hepatitis B virus [2]) [%] | inhibition at 10 µM (Hepatitis B virus [3]) [%] | inhibition at 10 µM (Hepatitis B virus [4]) [%] | selectivity ratio [5] | inhibition at 100 µM (Hepatitis B virus [7]) [%] | inhibition at 100 µM (Hepatitis B virus [8]) [%] | inhibition (INH) (Hepatitis B virus [9]) [%] |
| --- | --- | --- | --- | --- | --- | --- | --- | --- | --- | --- |
| C=C1[C@H](CO)[C@@H](O)C[C@@H]1n1cnc2c(=O)[nH]c(N)nc21 [ENTECAVIR] | – | – | – | – | 96.9 | 18.9 | – | – | – | – |
| CN(C)CCOc1ccc2nc(SCc3ccccc3)n(Cc3cccs3)c(=O)c2c1 | – | 0.77 | > 10 | 53.6 | – | – | > 13 | – | – | – |
| COc1ccc(C(C)=O)cc1CSc1nc2ccc(OCCCN(C)C)cc2c(=O)n1Cc1cccs1 | 8.98 | – | 9.63 | 0.16 | – | – | – | – | – | – |
| CN(C)CCOc1ccc2nc(SCc3ccccc3)n(Cc3ccccc3)c(=O)c2c1 | > 20 | 0.68 | > 10 | 65.5 | – | – | > 14.7 | – | – | – |
| Nc1ccn([C@@H]2CS[C@H](CO)O2)c(=O)n1 [LAMIVUDINE] | – | < 0.1 | > 100 | 84.4 | – | – | > 1000 | 90 | 15.7 | 9.09 |

The next lines start with results.

| IC50 (HepG2) [µM] | IC50 (Hepatitis B virus [6]) [µM] | SMILES | CC50 at 72 h [1] [µM] | inhibition at 0.8 µM (Hepatitis B virus [2]) [%] | inhibition at 10 µM (Hepatitis B virus [3]) [%] | inhibition at 10 µM (Hepatitis B virus [4]) [%] | selectivity ratio [5] | inhibition at 100 µM (Hepatitis B virus [7]) [%] | inhibition at 100 µM (Hepatitis B virus [8]) [%] | inhibition (INH) (Hepatitis B virus [9]) [%] |
| --- | --- | --- | --- | --- | --- | --- | --- | --- | --- | --- |
| > 20 | – | CCN(CC)CCOc1ccc2nc(SCc3cc(C(C)=O)ccc3OC)n(Cc3ccccc3)c(=O)c2c1 | > 10 | 4.93 | – | – | – | – | – | – |
| 11.8 | – | COc1ccccc1CSc1nc2ccc(OCCCN(C)C)cc2c(=O)n1Cc1ccccc1 | > 10 | 3.66 | – | – | – | – | – | – |
| 19 | 0.77 | CCN(CC)CCOc1ccc2nc(SCc3ccccc3OC)n(Cc3ccco3)c(=O)c2c1 | > 10 | 52.6 | – | – | > 13 | – | – | – |
| > 20 | 0.66 | CCN(CC)CCOc1ccc2nc(SCc3ccccc3)n(Cc3ccccc3)c(=O)c2c1 | > 10 | 64.5 | – | – | > 15.2 | – | – | – |
| > 20 | – | CCN(CC)CCOc1ccc2nc(SCc3ccccc3OC)n(Cc3ccccc3)c(=O)c2c1 | > 10 | 9.8 | – | – | – | – | – | – |
| > 100 | 0.72 | COc1ccccc1CSc1nc2ccc(OCCN(C)C)cc2c(=O)n1Cc1ccco1 | > 10 | 67.1 | – | – | > 13.9 | – | – | – |
| 17.5 | – | CN(C)CCOc1ccc2nc(SCc3ccccc3)n(Cc3ccco3)c(=O)c2c1 | > 10 | 21.7 | – | – | – | – | – | – |
